# The source made the active and inactive calls. The rule behind the calls is not given here.
# How the values were obtained:
# Mus musculus [1] = experiment: Antitumor activity against leukemia P388 cell line in mice was determined at 400 mg/kg intraperitoneal dose; IA means inactive; format: functional, organism-based; parameters: dose 400 mg/kg
# Outline: (§1)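 Mice bearing leukemia P388, dosed intraperitoneally; activity read out as % T/C.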
# [2] = Antitumor activity was determined by the ability to inhibit KB cell growth; format: functional, cell-based; details: Homo sapiens
# Outline: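 KB cell growth inhibition, reported as IC50 in μg/mL.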
# Mus musculus [3] = experiment: Antitumor activity against leukemia P388 cell line in mice was determined at 25 mg/kg intraperitoneal dose; format: functional; outline: as §1
# Mus musculus [4] = experiment: Antitumor activity against leukemia P388 cell line in mice was determined at 12.5 mg/kg intraperitoneal dose; format: functional; outline: as §1
# Mus musculus [5] = experiment: Antitumor activity against leukemia P388 cell line in mice was determined at 50 mg/kg intraperitoneal dose; format: functional; outline: as §1
# Mus musculus [6] = experiment: Antitumor activity against leukemia P388 cell line in mice was determined at 100 mg/kg intraperitoneal dose; format: functional; outline: as §1
# Mus musculus [7] = experiment: Antitumor activity against leukemia P388 cell line in mice was determined at 20 mg/kg intraperitoneal dose; format: functional; outline: as §1
# Mus musculus [8] = experiment: Antitumor activity against leukemia P388 cell line in mice was determined at 10 mg/kg intraperitoneal dose; format: functional; outline: as §1
# Mus musculus [9] = experiment: Antitumor activity against leukemia P388 cell line in mice was determined at 2.5 mg/kg intraperitoneal dose; format: functional; outline: as §1
# Mus musculus [10] = experiment: Antitumor activity against leukemia P388 cell line in mice was determined at 40 mg/kg intraperitoneal dose; format: functional; outline: as §1
# Mus musculus [11] = experiment: Antitumor activity against leukemia P388 cell line in mice was determined at 3.1 mg/kg intraperitoneal dose; format: functional; outline: as §1
# Mus musculus [12] = experiment: Antitumor activity against leukemia P388 cell line in mice was determined at 6.3 mg/kg intraperitoneal dose; format: functional; outline: as §1
# Mus musculus [13] = experiment: Antitumor activity against leukemia P388 cell line in mice was determined at 400 mg/kg intraperitoneal dose; format: functional; outline: as §1
structure (smiles),measurement,setting,value
CCOC(c1ccc(OC)cc1)c1c(O)ccc2ncccc12 (centres undefined),T/C,Mus musculus [1],inactive
same,IC50,[2],44 µg/mL
Oc1c(C2OCCc3ccccc32)ccc2cccnc12 (centres undefined),T/C,Mus musculus [1],inactive
same,IC50,[2],1.3 µg/mL
COc1ccc(C(c2ccc(C(C)C)cc(=O)c2O)c2oc(CO)cc(=O)c2O)cc1 (centres undefined),T/C,Mus musculus [3],146%
same,T/C,Mus musculus [4],128%
same,T/C,Mus musculus [5],152%
same,IC50,[2],0.5 µg/mL
CC(C)c1ccc(C2OCCc3ccccc32)c(O)c(=O)c1 (centres undefined),T/C,Mus musculus [6],112%
Oc1c(C(c2cccs2)c2ccc3cccnc3c2O)ccc2cccnc12,T/C,Mus musculus [7],136%
same,T/C,Mus musculus [8],125%
same,T/C,Mus musculus [9],108%
same,IC50,[2],< 0.3 µg/mL
Oc1c(C(c2ccco2)c2ccc3cccnc3c2O)ccc2cccnc12,T/C,Mus musculus [7],120%
same,T/C,Mus musculus [10],138%
same,T/C,Mus musculus [8],113%
same,IC50,[2],< 0.3 µg/mL
COc1ccc(C(c2ccc3cccnc3c2O)c2ccc3cccnc3c2O)cc1,T/C,Mus musculus [4],164%
same,T/C,Mus musculus [11],111%
same,T/C,Mus musculus [12],128%
same,IC50,[2],< 0.3 µg/mL
CCOC(c1ccc(OC)cc1)c1ccc2cccnc2c1O (centres undefined),T/C,Mus musculus [6],112%
same,T/C,Mus musculus [13],129%
same,IC50,[2],0.8 µg/mL
COc1ccc(C(c2c(O)ccc3ncccc23)c2c(O)ccc3ncccc23)cc1,T/C,Mus musculus [1],inactive
same,IC50,[2],17 µg/mL
COc1ccc(C(c2ccc(C(C)C)cc(=O)c2O)c2ccc(C(C)C)cc(=O)c2O)cc1,T/C,Mus musculus [8],170%
same,IC50,[2],< 0.3 µg/mL
CCOC(c1ccccc1)c1ccc(C(C)C)cc(=O)c1O (centres undefined),T/C,Mus musculus [1],inactive
same,IC50,[2],< 0.3 µg/mL
COc1ccc(C(c2ccc3cccnc3c2O)c2oc(CO)cc(=O)c2O)cc1 (centres undefined),T/C,Mus musculus [3],138%
same,T/C,Mus musculus [4],120%
same,T/C,Mus musculus [5],135%
same,IC50,[2],< 0.3 µg/mL

# Source: ChEMBL document CHEMBL1123625, “Synthesis and antitumor activity of tropolone derivatives. 6. Structure-activity relationships of antitumor-active tropolone and 8-hydroxyquinoline derivatives” (J Med Chem, 1987)
